Data: ChEMBL document CHEMBL1909519, “L-Proline anchored multicomponent synthesis of novel pyrido[2,3-a]carbazoles; investigation of in vitro antimicrobial, antioxidant, cytotoxicity and structure activity relationship studies” (Eur J Med Chem, 2011)
In brackets after ≈: the same amount, converted by molar mass.

How the values were obtained:
Staphylococcus aureus [1] = experiment: Antibacterial activity against Staphylococcus aureus at 25 ug/ml after 24 hrs by agar disk diffusion assay; format: functional; conditions: read-out: DIZ
Outline: (§1)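 Agar well diffusion on nutrient agar against Gram-positive clinical isolates (PSG Hospital, Coimbatore). Compounds in DMSO tested at 0 (control), 25, 50, 75, 100; DMSO as solvent and negative control; ciprofloxacin ([…]) as positive control. Plates incubated 37 ± 2 °C, 24 h; zone of inhibition diameter read in mm.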

Enterococcus faecalis [2] = experiment: Antibacterial activity against Enterococcus faecalis at 25 ug/ml after 24 hrs by agar disk diffusion assay; format: functional; conditions: read-out: DIZ; outline: as §1
Escherichia coli [3] = experiment: Antibacterial activity against Escherichia coli at 25 ug/ml after 24 hrs by agar disk diffusion assay; format: functional; conditions: read-out: DIZ
Outline: (§2)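 Gram-negative clinical isolates (PSG Hospital, Coimbatore) tested by agar well diffusion on nutrient agar. Compounds dissolved in DMSO at 0 (control), 25, 50, 75, 100; DMSO was the negative control and ciprofloxacin ([…]) the positive control. Incubation 37 ± 2 °C for 24 h, then inhibition zone diameter measured in mm.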

Klebsiella pneumoniae [4] = experiment: Antibacterial activity against Klebsiella pneumoniae at 25 ug/ml after 24 hrs by agar disk diffusion assay; format: functional; conditions: read-out: DIZ; outline: as §2
Aspergillus niger [5] = experiment: Antifungal activity against Aspergillus niger at 25 ug/ml after 48 hrs by agar disk diffusion assay; format: functional; conditions: read-out: DIZ
Outline: (§3)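 Fungal isolates (PSG Hospital, Coimbatore) grown on Sabouraud dextrose agar; agar well diffusion with compounds in DMSO at 0 (control), 25, 50, 75, 100. DMSO negative control, fluconazole ([…]) positive control. Plates held 28 ± 2 °C for 48 h; zone of inhibition diameter recorded in mm.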

Candida albicans [6] = experiment: Antifungal activity against Candida albicans at 25 ug/ml after 48 hrs by agar disk diffusion assay; format: functional; conditions: read-out: DIZ; outline: as §3
Staphylococcus aureus [7] = experiment: Antibacterial activity against Staphylococcus aureus after 24 hrs by agar disk diffusion assay; format: functional; outline: as §1
Enterococcus faecalis [8] = experiment: Antibacterial activity against Enterococcus faecalis after 24 hrs by agar disk diffusion assay; format: functional; outline: as §1
Escherichia coli [9] = experiment: Antibacterial activity against Escherichia coli after 24 hrs by agar disk diffusion assay; format: functional; outline: as §2
Klebsiella pneumoniae [10] = experiment: Antibacterial activity against Klebsiella pneumoniae after 24 hrs by agar disk diffusion assay; format: functional; outline: as §2
Aspergillus niger [11] = experiment: Antifungal activity against Aspergillus niger after 48 hrs by agar disk diffusion assay; format: functional; outline: as §3
Candida albicans [12] = experiment: Antifungal activity against Candida albicans after 48 hrs by agar disk diffusion assay; format: functional; outline: as §3
A549 [13] = experiment: Cytotoxicity against human A549 cells after 48 hrs by SRB assay; format: functional, cell-based; conditions: A549, 48 h
Outline: (§4)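 Cells in RPMI-1640 with 10% heat-inactivated FBS, 1 mM NaHCO3, 2 mM L-glutamine, 37 °C, 5% CO2; seeded (B16F10 5 × 10⁴ cells/mL, others 1 × 10⁵ cells/mL), 24 h, then compounds in DMSO at 1.56–50 for 48 h, triplicate wells. TCA fixation, SRB staining 30 min, tris extraction, OD 520 nm; IC50 by linear regression, mean ± SD of three independent experiments; cisplatin positive control.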

B16-F10 [14] = experiment: Cytotoxicity against mouse B16F10 cells after 48 hrs by SRB assay; format: functional, cell-based; conditions: B16-F10, 48 h; outline: as §4
HCT-15 [15] = experiment: Cytotoxicity against human HCT15 cells after 48 hrs by SRB assay; format: functional, cell-based; conditions: HCT-15, 48 h; outline: as §4
[16] = Cytotoxicity against human SK-MEL-12 cells after 48 hrs by SRB assay; format: functional, cell-based; outline: as §4
SK-OV-3 [17] = experiment: Cytotoxicity against human SKOV3 cells after 48 hrs by SRB assay; format: functional, cell-based; conditions: SK-OV-3, 48 h; outline: as §4
[18] = test system: Radical scavenging activity; experiment: Antioxidant activity assessed as DPPH radical scavenging activity after 30 mins by micro plate reader; format: functional
Outline: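 DPPH assay: various compound concentrations brought to volume with ethanol, mixed with 0.1 mM ethanolic DPPH alongside vitamin C standard; shaken 30 min at 24 °C, absorbance read at 517 nm; concentration giving 50% decrease determined.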

A549 [19] = experiment: Ratio of cisplatin IC50 to compound IC50 for human A549 cells; format: functional
HCT-15 [20] = experiment: Ratio of cisplatin IC50 to compound IC50 for human HCT15 cells; format: functional
Homo sapiens = species: Homo sapiens; experiment: Ratio of cisplatin IC50 to compound IC50 for human SK-MEL-12; format: functional
B16-F10 [21] = experiment: Ratio of cisplatin IC50 to compound IC50 for mouse B16F10; format: functional
Staphylococcus aureus [22] = experiment: Antibacterial activity against Staphylococcus aureus at 100 ug/ml after 24 hrs by agar disk diffusion assay; format: functional; conditions: read-out: DIZ; outline: as §1
Enterococcus faecalis [23] = experiment: Antibacterial activity against Enterococcus faecalis at 100 ug/ml after 24 hrs by agar disk diffusion assay; format: functional; conditions: read-out: DIZ; outline: as §1
Escherichia coli [24] = experiment: Antibacterial activity against Escherichia coli at 100 ug/ml after 24 hrs by agar disk diffusion assay; format: functional; conditions: read-out: DIZ; outline: as §2
Klebsiella pneumoniae [25] = experiment: Antibacterial activity against Klebsiella pneumoniae at 100 ug/ml after 24 hrs by agar disk diffusion assay; format: functional; conditions: read-out: DIZ; outline: as §2
Aspergillus niger [26] = experiment: Antifungal activity against Aspergillus niger at 100 ug/ml after 48 hrs by agar disk diffusion assay; format: functional; conditions: read-out: DIZ; outline: as §3
Candida albicans [27] = experiment: Antifungal activity against Candida albicans at 100 ug/ml after 48 hrs by agar disk diffusion assay; format: functional; conditions: read-out: DIZ; outline: as §3
[28] = Cytotoxicity against human SK-MEL-12 cells up to 50 ug/ml after 48 hrs by SRB assay; format: functional, cell-based; outline: as §4
SK-OV-3 [29] = experiment: Cytotoxicity against human SKOV3 cells up to 50 ug/ml after 48 hrs by SRB assay; format: functional, cell-based; outline: as §4
Staphylococcus aureus [30] = experiment: Antibacterial activity against Staphylococcus aureus at 50 ug/ml after 24 hrs by agar disk diffusion assay; format: functional; conditions: read-out: DIZ; outline: as §1
Enterococcus faecalis [31] = experiment: Antibacterial activity against Enterococcus faecalis at 50 ug/ml after 24 hrs by agar disk diffusion assay; format: functional; conditions: read-out: DIZ; outline: as §1
Escherichia coli [32] = experiment: Antibacterial activity against Escherichia coli at 50 ug/ml after 24 hrs by agar disk diffusion assay; format: functional; conditions: read-out: DIZ; outline: as §2
Klebsiella pneumoniae [33] = experiment: Antibacterial activity against Klebsiella pneumoniae at 50 ug/ml after 24 hrs by agar disk diffusion assay; format: functional; conditions: read-out: DIZ; outline: as §2
Aspergillus niger [34] = experiment: Antifungal activity against Aspergillus niger at 50 ug/ml after 48 hrs by agar disk diffusion assay; format: functional; conditions: read-out: DIZ; outline: as §3
Candida albicans [35] = experiment: Antifungal activity against Candida albicans at 50 ug/ml after 48 hrs by agar disk diffusion assay; format: functional; conditions: read-out: DIZ; outline: as §3
A549 [36] = experiment: Cytotoxicity against human A549 cells up to 50 ug/ml after 48 hrs by SRB assay; format: functional, cell-based; outline: as §4
B16-F10 [37] = experiment: Cytotoxicity against mouse B16F10 cells up to 50 ug/ml after 48 hrs by SRB assay; format: functional, cell-based; outline: as §4
HCT-15 [38] = experiment: Cytotoxicity against human HCT15 cells up to 50 ug/ml after 48 hrs by SRB assay; format: functional, cell-based; outline: as §4

SMILES | MIC (Staphylococcus aureus [7]) [µg/mL] | MIC (Enterococcus faecalis [8]) [µg/mL] | MIC (Escherichia coli [9]) [µg/mL] | MIC (Klebsiella pneumoniae [10]) [µg/mL] | MIC (Aspergillus niger [11]) [µg/mL] | MIC (Candida albicans [12]) [µg/mL] | IC50 (A549 [13]) [µg/mL] | IC50 (B16-F10 [14]) [µg/mL] | IC50 (HCT-15 [15]) [µg/mL] | IC50 [18] [µg/mL] | IC50 [28] | IC50 (SK-OV-3 [29]) | also measured
Cc1ccc2[nH]c3c(c2c1)CCc1c-3nc(N)c(C#N)c1-c1cccs1 | 25 (≈ 70.1 µM) | 25 (≈ 70.1 µM) | 25 (≈ 70.1 µM) | 25 (≈ 70.1 µM) | 75 (≈ 210 µM) | 75 (≈ 210 µM) | 4.04 (≈ 11.3 µM) | 2.85 (≈ 8 µM) | 3.45 (≈ 9.68 µM) | 227.37 (≈ 638 µM) |  |  | zone of inhibition at 25 µg/mL (Staphylococcus aureus [1]): 26 mm; zone of inhibition at 25 µg/mL (Enterococcus faecalis [2]): 29 mm; zone of inhibition at 25 µg/mL (Escherichia coli [3]): 27 mm; zone of inhibition at 25 µg/mL (Klebsiella pneumoniae [4]): 28 mm; zone of inhibition at 25 µg/mL (Aspergillus niger [5]): 15 mm; zone of inhibition at 25 µg/mL (Candida albicans [6]): 17 mm; IC50 [16]: 4.61 µg/mL (≈ 12.9 µM); IC50 (SK-OV-3 [17]): 10 µg/mL (≈ 28.1 µM); Ratio IC50 (A549 [19]): 1.39; Ratio IC50 (HCT-15 [20]): 2.31; Ratio IC50 (Homo sapiens): 2.25; Ratio IC50 (B16-F10 [21]): 1.94
Cc1ccc2[nH]c3c(c2c1)CCc1c-3nc(N)c(C#N)c1-c1ccccc1 | 100 (≈ 285 µM) | 100 (≈ 285 µM) | 100 (≈ 285 µM) | 100 (≈ 285 µM) | > 100 | > 100 | 49.2 (≈ 141 µM) | 47.6 (≈ 136 µM) | 44.9 (≈ 128 µM) | 205.5 (≈ 586 µM) | Not Active | Not Active | zone of inhibition at 100 µg/mL (Staphylococcus aureus [22]): 12 mm; zone of inhibition at 100 µg/mL (Enterococcus faecalis [23]): 14 mm; zone of inhibition at 100 µg/mL (Escherichia coli [24]): 16 mm; zone of inhibition at 100 µg/mL (Klebsiella pneumoniae [25]): 15 mm; zone of inhibition at 100 µg/mL (Aspergillus niger [26]): 4 mm; zone of inhibition at 100 µg/mL (Candida albicans [27]): 3 mm
CCOC(=O)c1c(N)nc2c(c1-c1ccc(N(C)C)cc1)CCc1c-2[nH]c2ccc(C)cc12 | 50 (≈ 113 µM) | 50 (≈ 113 µM) | 50 (≈ 113 µM) | 50 (≈ 113 µM) | > 100 | > 100 |  |  |  |  | Not Active | Not Active | zone of inhibition at 50 µg/mL (Staphylococcus aureus [30]): 21 mm; zone of inhibition at 50 µg/mL (Enterococcus faecalis [31]): 18 mm; zone of inhibition at 50 µg/mL (Escherichia coli [32]): 19 mm; zone of inhibition at 50 µg/mL (Klebsiella pneumoniae [33]): 22 mm; zone of inhibition at 50 µg/mL (Aspergillus niger [34]): 7 mm; zone of inhibition at 50 µg/mL (Candida albicans [35]): 5 mm; IC50 (A549 [36]): Not Active; IC50 (B16-F10 [37]): Not Active; IC50 (HCT-15 [38]): Not Active
